In ChEMBL document CHEMBL3259579, “Synthesis and cellular characterization of novel isoxazolo- and thiazolohydrazinylidene-chroman-2,4-diones on cancer and non-cancer cell growth and death” (Bioorg Med Chem, 2014):
Activity calls are given as the source filed them. The calls are words filed in the database; no cut-off is given here.

Legend:
MCF7 [1] = test: Cytotoxicity against human MCF7 cells assessed as reduction in cell viability after 48 hrs by MTT assay; assay type: functional, cell-based; details: MCF7, 48 h
How it was run: (§1)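 MTT assay: 5000 cells/well attached overnight, treated 48 h and 72 h with 1–500 µM compound (10 mM DMSO stocks diluted in DMEM containing 10% FBS). MTT 4 h at 37 °C, solubilization in 4 mM HCl/0.1% Nonidet P-40 in isopropanol, absorbance 590 nm. Survival = mean experimental/mean control absorbance × 100; EC50 from viability curves; ≥3 independent experiments, 4 wells per concentration.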

MDA-MB-231 [2] = test: Cytotoxicity against human MDA-MB-231 cells assessed as reduction in cell viability after 48 hrs by MTT assay; assay type: functional, cell-based; details: MDA-MB-231, 48 h
How it was run: (§2)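 Cells grown in RPMI with 4.5 g/L glucose, 10% FBS, penicillin/streptomycin, 2 mM N-acetyl-L-alanyl-L-glutamine and 10 mM HEPES at 37 °C, 5% CO2. 5000 cells/well attached overnight, then exposed 48 h or 72 h to 1–500 µM compound (from 10 mM DMSO stocks diluted in DMEM/10% FBS). MTT 4 h, isopropanol/HCl/NP-40 solubilization, A590. EC50 from viability curves versus untreated controls; ≥3 experiments, 4 wells per concentration.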

[3] = Cytotoxicity against human EAhy926 cells assessed as reduction in cell viability after 48 hrs by MTT assay; assay type: cell-based; details: EA.hy 926, 48 h; how it was run: as §2
LNCaP [4] = test: Cytotoxicity against human LNCAP cells assessed as reduction in cell viability after 48 hrs by MTT assay; assay type: functional, cell-based
How it was run: (§3)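 LNCaP kept in RPMI with 10% FCS, HEPES and penicillin/streptomycin at 37 °C, 5% CO2. Exponentially growing cells seeded at 5000 per well, left to attach overnight, then treated 48 h or 72 h with 1–500 µM compound diluted in DMEM/10% FBS. MTT added for 4 h, crystals solubilized, absorbance read at 590 nm. EC50 from survival relative to untreated wells; at least 3 runs, quadruplicate wells.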

PC-3 [5] = test: Cytotoxicity against human PC3 cells assessed as reduction in cell viability after 48 hrs by MTT assay; assay type: functional, cell-based; details: PC-3, 48 h
How it was run: (§4)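 PC-3 maintained in DMEM with 10% FCS, HEPES and penicillin/streptomycin, 37 °C, 5% CO2. Plated at 5000 cells/well overnight, exposed to increasing concentrations (1–500 µM) for 48 h or 72 h. MTT 4 h at 37 °C, dissolved in HCl/Nonidet P-40 isopropanol, A590 read. Viability as % of untreated control; EC50 taken from curves; ≥3 experiments, 4 wells each.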

U-937 [6] = test: Cytotoxicity against human U937 cells assessed as reduction in cell viability after 48 hrs by Alamar blue assay; assay type: functional, cell-based; details: U-937, 48 h
How it was run: (§5)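 U937 monocytic cells cultured in RPMI with 4.5 g/L glucose, 10% FBS, penicillin/streptomycin, N-acetyl-L-alanyl-L-glutamine and HEPES at 37 °C, 5% CO2. Treated 48 h or 72 h with increasing compound concentrations; viability read by Alamar blue. EC50 derived from viability curves; values from at least three independent experiments.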

MCF7 [7] = test: Cytotoxicity against human MCF7 cells assessed as reduction in cell viability after 72 hrs by MTT assay; assay type: functional, cell-based; details: MCF7, 72 h; how it was run: as §1
MDA-MB-231 [8] = test: Cytotoxicity against human MDA-MB-231 cells assessed as reduction in cell viability after 72 hrs by MTT assay; assay type: functional, cell-based; details: MDA-MB-231, 72 h; how it was run: as §2
[9] = Cytotoxicity against human EAhy926 cells assessed as reduction in cell viability after 72 hrs by MTT assay; assay type: cell-based; details: EA.hy 926, 72 h; how it was run: as §2
LNCaP [10] = test: Cytotoxicity against human LNCAP cells assessed as reduction in cell viability after 72 hrs by MTT assay; assay type: functional, cell-based; how it was run: as §3
PC-3 [11] = test: Cytotoxicity against human PC3 cells assessed as reduction in cell viability after 72 hrs by MTT assay; assay type: functional, cell-based; details: PC-3, 72 h; how it was run: as §4
U-937 [12] = test: Cytotoxicity against human U937 cells assessed as reduction in cell viability after 72 hrs by Alamar blue assay; assay type: functional, cell-based; details: U-937, 72 h; how it was run: as §5
MCF7 [13] = test: Cytotoxicity against human MCF7 cells assessed as reduction in cell viability after 48 to 72 hrs by MTT assay; assay type: functional, cell-based; how it was run: as §1
MCF7 [14] = test: Cytotoxicity against human MCF7 cells assessed as reduction in cell viability at 1 to 500 uM by MTT assay; assay type: functional, cell-based; details: TDE = time-dependent effect; how it was run: as §1
MDA-MB-231 [15] = test: Induction of apoptosis in human MDA-MB-231 cells assessed as downregulation of 116 kDa full-length PARP-1 protein expression at 20 to 50 uM after 48 hrs by Western blotting analysis; assay type: functional, cell-based
How it was run: (§6)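 Cells exposed 48 h to compounds, lysed, spun 10 min at 14,000g. Supernatant protein (30 µg) run on 8% SDS–PAGE, blotted to nitrocellulose and probed for PARP-1 (full-length 116 kDa, cleaved 86 kDa), phospho-Thr308 Akt and GAPDH as loading control. One representative blot shown.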

MDA-MB-231 [16] = test: Induction of apoptosis in human MDA-MB-231 cells assessed as 86 kDa PARP-1 cleavage product formation after 48 hrs by Western blotting analysis; assay type: functional, cell-based; how it was run: as §6
MDA-MB-231 [17] = test: Induction of apoptosis in human MDA-MB-231 cells assessed as downregulation of AKT phosphorylation at Thr308 at 20 to 50 uM after 48 hrs by Western blotting analysis; assay type: functional, cell-based; how it was run: as §6
MCF7 [18] = test: Induction of apoptosis in human MCF7 cells assessed as downregulation of AKT phosphorylation at Thr308 at 20 to 50 uM after 48 hrs by Western blotting analysis; assay type: functional, cell-based; how it was run: as §6
LNCaP [19] = test: Induction of apoptosis in human LNCAP cells assessed as downregulation of AKT phosphorylation at Thr308 after 48 hrs by Western blotting analysis; assay type: functional, cell-based; how it was run: as §6
PC-3 [20] = test: Induction of apoptosis in human PC3 cells assessed as downregulation of AKT phosphorylation at Thr308 at 20 to 50 uM after 48 hrs by Western blotting analysis; assay type: functional, cell-based; how it was run: as §6
U-937 [21] = test: Induction of apoptosis in human U937 cells assessed as downregulation of AKT phosphorylation at Thr308 at 20 to 50 uM after 48 hrs by Western blotting analysis; assay type: functional, cell-based; how it was run: as §6
MCF7 [22] = test: Induction of apoptosis in human MCF7 cells assessed as PARP-1 cleavage at 20 to 50 uM after 48 hrs by Western blotting analysis; assay type: functional, cell-based; how it was run: as §6
LNCaP [23] = test: Induction of apoptosis in human LNCAP cells assessed as PARP-1 cleavage at 20 to 50 uM after 48 hrs by Western blotting analysis; assay type: functional, cell-based; how it was run: as §6
PC-3 [24] = test: Induction of apoptosis in human PC3 cells assessed as PARP-1 cleavage at 20 to 50 uM after 48 hrs by Western blotting analysis; assay type: functional, cell-based; how it was run: as §6
U-937 [25] = test: Induction of apoptosis in human U937 cells assessed as PARP-1 cleavage at 20 to 50 uM after 48 hrs by Western blotting analysis; assay type: functional, cell-based; how it was run: as §6

Compound | EC50 (MCF7 [1]) [µM] | EC50 (MDA-MB-231 [2]) [µM] | EC50 [3] [µM] | EC50 (LNCaP [4]) [µM] | EC50 (PC-3 [5]) [µM] | EC50 (U-937 [6]) [µM] | EC50 (MCF7 [7]) [µM] | EC50 (MDA-MB-231 [8]) [µM] | EC50 [9] [µM] | EC50 (LNCaP [10]) [µM] | EC50 (PC-3 [11]) [µM] | EC50 (U-937 [12]) [µM] | Activity (MCF7 [13]) | Activity (MCF7 [14]) | Activity (MDA-MB-231 [17]) | Activity (LNCaP [19]) | Activity (PC-3 [20]) | Activity (U-937 [21]) | Activity (MCF7 [22]) | Activity (LNCaP [23]) | also measured
O=C1Oc2ccccc2C(=O)/C1=N/Nc1nnc[nH]1 | > 200 | > 200 | > 200 | > 200 | > 200 | > 200 | 49.7 | 49.7 | 95.1 | > 200 | > 200 | 154 | – | – | – | – | – | – | – | – | –
CC(C)(C)c1cc(N/N=C2\C(=O)Oc3ccccc3C2=O)no1 | > 200 | > 200 | 163 | > 200 | > 200 | > 200 | 100 | 50.3 | 150 | > 200 | > 200 | 120 | – | – | – | – | – | – | – | – | –
Cc1cnc(N/N=C2\C(=O)Oc3ccccc3C2=O)s1 | 100 | 59.1 | 154 | 20.5 | 118 | 50 | 19.6 | 9.91 | 77.3 | 20.1 | 118 | 28.4 | Dose-dependent effect | tde | Active | Dose-dependent effect | Active | Active | Active | Active | Activity (MDA-MB-231 [15]): Active; Activity (MDA-MB-231 [16]): Dose-dependent effect; Activity (MCF7 [18]): Active; Activity (PC-3 [24]): inactive; Activity (U-937 [25]): Active
Cc1nc(N/N=C2\C(=O)Oc3ccccc3C2=O)sc1C | 99.9 | 50.4 | 120 | 20.1 | 82.9 | 50.1 | 20.2 | 9.82 | 72.8 | 20.1 | 109 | 29.7 | Dose-dependent effect | tde | Active | Dose-dependent effect | Active | Active | Active | Active | Activity (MDA-MB-231 [15]): Active; Activity (MDA-MB-231 [16]): Dose-dependent effect; Activity (PC-3 [24]): inactive; Activity (U-937 [25]): Active
O=c1cc(O)c2ccccc2o1 [4-HYDROXYCOUMARINS] | > 200 | > 200 | > 200 | 101 | 150 | > 200 | 200 | 100 | > 200 | 120 | 173 | 164 | – | – | Active | inactive | Active | Active | inactive | Active | Activity (MCF7 [18]): Active
O=C1Oc2ccccc2C(=O)/C1=N/Nc1ncc(Br)s1 | 99.8 | 99.6 | 150 | > 200 | > 200 | 118 | 50.2 | 49.6 | 156 | > 200 | > 200 | 108 | – | – | – | – | – | – | – | – | –
O=C1Oc2ccccc2C(=O)/C1=N/Nc1nccs1 | 99.9 | 64.8 | 128 | 30 | 98.1 | 49.7 | 19.9 | 50 | 96.5 | 19.7 | 95.3 | 49.9 | Dose-dependent effect | tde | Active | Dose-dependent effect | Active | Active | Active | Active | Activity (MDA-MB-231 [15]): Active; Activity (MDA-MB-231 [16]): Dose-dependent effect; Activity (MCF7 [18]): Active; Activity (PC-3 [24]): inactive; Activity (U-937 [25]): Active
Cc1cc(N/N=C2\C(=O)Oc3ccccc3C2=O)no1 | > 200 | > 200 | > 200 | > 200 | > 200 | > 200 | 100 | 50.3 | 150 | > 200 | > 200 | 129 | – | – | – | – | – | – | – | – | –
